Experimental data from paper PMC10107792 (Chemistry (Weinheim an Der Bergstrasse, Germany), 2022).
Where “and” joins values, the source holds several entries; their conditions need not be identical. Equal values may be shown once.

How the values were obtained:
S. aureus = conditions: ref 15c; cited from earlier work
MraY = conditions: read-out: MraY inhibition IC50; in vitro; ref 15c; cited from earlier work
E. coli ΔtolC = assay: Growth inhibition of E. coli ΔtolC; assay type: cell-based; conditions: conjugate vs. non-conjugated 9, E. coli ΔtolC
MraY from S. aureus = target: T1, MraY from S. aureus (Staphylococcus aureus, UniProt Q2FZ93); assay type: biochemical
T1 sequence (Q2FZ93 1-321): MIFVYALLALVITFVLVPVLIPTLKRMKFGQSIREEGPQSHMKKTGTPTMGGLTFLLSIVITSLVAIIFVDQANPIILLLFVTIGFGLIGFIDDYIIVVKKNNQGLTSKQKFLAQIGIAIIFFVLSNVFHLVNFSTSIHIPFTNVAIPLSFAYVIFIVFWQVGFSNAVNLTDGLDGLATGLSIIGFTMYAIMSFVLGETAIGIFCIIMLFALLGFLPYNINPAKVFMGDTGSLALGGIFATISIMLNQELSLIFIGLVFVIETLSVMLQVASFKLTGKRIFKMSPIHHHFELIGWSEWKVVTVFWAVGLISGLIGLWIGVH
Summary of the method: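 S. aureus MraY crude membranes (final total protein ~1 mg/mL) with 50 μM undecaprenyl phosphate and 7.5 μM dansylated Park's nucleotide in 100 mM Tris-HCl pH 7.5, 200 mM KCl, 10 mM MgCl2, 0.1% Triton X-100. Fluorescence followed over time (ex 355/em 520 nm). Rate from 0–2 min linear regression; sigmoidal fit against log concentration gives IC50 ± SD. Variant: membranes pretreated with 1 mM diamide, 0 °C, 20 min (final 50 μM).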

P. aeruginosa PAO1 = assay type: cell-based; conditions: growth inhibition, OD 600 nm
E. coli DH5α = assay type: cell-based; conditions: growth inhibition, efflux-competent strain, OD 600 nm

SMILES | antibacterial activity against S. aureus (S. aureus) | IC50 (MraY) [pM] | fold increase of antibacterial activity relative to 9 (E. coli ΔtolC) | IC50 (MraY from S. aureus) | IC50 (P. aeruginosa PAO1) (P. aeruginosa PAO1) [µg/mL] | IC50 (E. coli DH5α) (E. coli DH5α) [µg/mL]
CO[C@H]1[C@H](O[C@H]([C@H]2O[C@@H](n3ccc(=O)[nH]c3=O)[C@H](O)[C@@H]2O)[C@H](NCCCNC(=O)[C@@H](NC(=O)[C@@H](NC(=O)N[C@H](C(=O)O)C(C)C)[C@@H]2CCNC(=N)N2)[C@@H](OC(=O)CCCCCCCCCCCCC(C)C)C(C)C)C(=O)O)O[C@H](CN)[C@H]1O [Compound 5, muraymycin B8] | promising antibacterial activity | 4 ± 0.7 | – | – | – | –
CC(=O)Oc1cccc(C(=O)N[C@H]2COC(=O)[C@@H](NC(=O)c3cccc(OC(C)=O)c3OC(C)=O)[C@H](CCCNC(=O)CCSSCCCCCCCCCCC(=O)NC[C@H](NC(=O)[C@H](CCCCN)NC(=O)N[C@H](C(=O)O)C(C)C)C(=O)NCCCN[C@@H](C[C@H]3O[C@@H](n4ccc(=O)[nH]c4=O)[C@H](O)[C@@H]3O)C(=O)O)OC(=O)[C@@H](NC(=O)c3cccc(OC(C)=O)c3OC(C)=O)COC2=O)c1OC(C)=O [(AcO)EntKL‐SS‐9] | – | – | ca. 11 fold | 123 nM and 89 nM | >100 | >100
